An excerpt weighted towards active compounds, which were near 4.3% of everything screened.
MC4R barr agon – MC4R agonists recruiting beta-arrestin, primary screen, cell-based, luminescence, agonist arm of biased-ligand search | 360,000 compounds, 0.98% hits | Melanocortin receptor 4 (Homo sapiens), P32245 | activation, % at 8.9 µM | U2OS MC4R beta-arrestin complementation; percent of melanotan II response, DMSO zero | AID 540308, 2011;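 active = activation above a per-plate cutoff, the mean activation of sample wells on that plate plus 3 SD, cut at about 8% in these data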
Target sequence (P32245 whole entry, looked up): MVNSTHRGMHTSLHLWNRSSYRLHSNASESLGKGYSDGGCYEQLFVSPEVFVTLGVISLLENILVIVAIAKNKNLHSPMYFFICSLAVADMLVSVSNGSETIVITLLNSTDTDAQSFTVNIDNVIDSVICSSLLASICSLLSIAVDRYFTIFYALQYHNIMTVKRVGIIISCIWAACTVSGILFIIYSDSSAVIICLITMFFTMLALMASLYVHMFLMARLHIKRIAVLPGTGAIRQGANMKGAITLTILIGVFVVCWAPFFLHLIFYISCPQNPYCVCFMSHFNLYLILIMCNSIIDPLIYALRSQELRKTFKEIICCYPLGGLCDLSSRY
TAAR1 antagonist – human TAAR1 antagonists, primary screen, Fluo-8 calcium fluorescence, CHO RD-HGA16 cells; Trace amine-associated receptor 1 (Homo sapiens), Q96RJ0; AID 624466, 2012; 360,000 compounds, 1.5% hits; inhibition, % at 3 µM; antagonist;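 active = inhibition above a per-plate cutoff, the mean inhibition of test compounds on that plate plus 3 SD, cut at about 49% in these data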;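 also: 0% = DMSO plus EC80 beta-PEA response and 100% = DMSO alone without agonist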
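Test system – hTAAR1-expressing CHO RD-HGA16 cells, Gα16-coupled · Also added – β-PEA at EC80 concentration, post-compound challenge · Compound – 3 µM, single point · Incubation – dye loading 75 min at 37 °C, then 30 min room temperature · Measured by – Fluo-8 intracellular calcium dye fluorescence, real-time kinetic reads · Benchmarks – vehicle and agonist controls · Replicates – singlicate, one well per test compound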
MC4R antagonist – MC4R antagonists of cAMP signaling, primary screen, cell-based, TR-FRET, antagonist arm of biased-ligand search. Melanocortin receptor 4 (Homo sapiens), P32245. MC4R-expressing cells, MTII-stimulated cAMP, LANCE TR-FRET. inhibition, % at 6.5 µM. 360,000 compounds, 0.48% hits. AID 540295, 2011;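 active = inhibition above its plate's cutoff, the mean of tested wells on that plate plus 3 SD, cut at about 29% in these data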;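 also: 0% = Melanotan II alone and 100% = Melanotan II plus saturating MCL0020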
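system = U2OS cells with stable human MC4R expression | also added = Melanotan II challenge after compound preincubation | dosing = one concentration, 6.5 µM nominal | incubation = compound 30 min, challenge 1 h, detection 1 h | measured by = TR-FRET with Eu-cAMP and labeled anti-cAMP, 671 nm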
TAAR1 agonist – human TAAR1 agonists, primary screen, Fluo-8 calcium fluorescence, CHO RD-HGA16 cells. Trace amine-associated receptor 1 (Homo sapiens), Q96RJ0. vehicle wells 0%, saturating PEA agonist 100%. activation, % at 3 µM. 360,000 compounds, 0.99% hits. AID 624467, 2012;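 active = activation above the mean activation of all test compounds in the run plus 3 SD, cut at about 38% in these data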
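System: CHO-derived RD-HGA16 cells with stable Gα16 and human TAAR1. Times: 17-24 h plating, Fluo-8 75 min 37 °C, 30 min RT. Measured by: calcium-sensitive Fluo-8 signal, excitation 470-495, emission 515-575 nm. Read-out basis: % activation relative to PEA EC100 response. Control set: DMSO and PEA EC100. Repeats: no replicates (n 1).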
HTR2A ag – mouse Htr2a agonists via beta-arrestin recruitment, primary screen, cell-based, luminescence; 360,000 compounds, 0.66% hits; activation, % at 7.6 µM; CHO-K1 mHTR2A beta-arrestin complementation; percent of 30 µM serotonin response;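 active = activation above a run cutoff, the mean activation of all tested compounds plus 3 SD, cut at about 14% in these data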;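 also: 0% = plate median of compound wells and 100% = 30 µM serotonin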
B2AR ag – beta2AR agonists driving receptor internalization, primary screen, cell-based, FAP fluorogen, flow cytometry. Am2.2-beta2AR cells. Beta-2 adrenergic receptor (Homo sapiens), P07550. response, % (no concentration beside the values). 340,000 compounds, 0.43% hits. AID 504454, 2011;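 active = response above a set limit, near 3 SD of response in nonfluorescent compounds, cut at about 42% in these data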
Target sequence (P07550 whole entry, looked up): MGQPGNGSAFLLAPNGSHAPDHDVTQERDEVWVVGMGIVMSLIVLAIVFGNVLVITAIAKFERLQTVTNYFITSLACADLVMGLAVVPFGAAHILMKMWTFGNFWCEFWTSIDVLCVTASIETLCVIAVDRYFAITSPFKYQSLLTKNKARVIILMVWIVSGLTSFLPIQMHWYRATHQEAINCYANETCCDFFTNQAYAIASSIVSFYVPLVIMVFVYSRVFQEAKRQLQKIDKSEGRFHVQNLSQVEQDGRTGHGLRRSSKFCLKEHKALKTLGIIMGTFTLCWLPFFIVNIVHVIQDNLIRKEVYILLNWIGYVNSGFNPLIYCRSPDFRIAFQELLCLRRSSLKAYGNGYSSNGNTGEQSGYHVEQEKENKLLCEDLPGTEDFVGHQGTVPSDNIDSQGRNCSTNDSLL
nonsel antag count – nonselective antagonists in TAAR1 counter-screen cells, counter-screen for hTAAR1 antagonist project, cell-based, fluorescence, calcium; inhibition, % at 3 µM; AID 651780, 2012; 2,400 compounds, 77% hits; counterscreen cell line, antagonist mode; shares compounds with TAAR1 antagonist; in the data active = inhibition above about 22%;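 also: CHO-Ga16 host cells stimulated with ATP at an EC80 level; 0% = agonist EC80 plus vehicle and 100% = vehicle without agonist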
TAAR1 ant conf – human TAAR1 antagonists, retest of hits, confirmation, cell-based, fluorescence; shares compounds with TAAR1 antagonist; TAAR1-expressing cells, fluorescence antagonist read-out; inhibition, % at 3 µM; 2,400 compounds, 40% hits; in the data active = inhibition above about 49%;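 also: CHO-Ga16 host cells challenged with agonist PEA near its EC80; 0% = agonist at EC80 plus vehicle and 100% = vehicle with no agonist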
Ga16 nonsel ag – calcium activation in Ga16-expressing cells, counter-screen for TAAR1 antagonist project, cell-based, fluorescence | 2,400 compounds, 18% hits | AID 651953, 2012 | agonist counterscreen | shares compounds with TAAR1 antagonist | activation, % at 3 µM; in the data active = activation above about 12%;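 also: 0% = vehicle wells and 100% = saturating stimulus response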
TAAR1 ag count – TAAR1 activation by candidate antagonists – cell-based, fluorescence, counter-screen for TAAR1 antagonist project. 2,400 compounds, 2% hits. hTAAR1 cell line, agonist mode. shares compounds with TAAR1 antagonist. activation, % at 3 µM; in the data active = activation above about 37%;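 also: CHO cells stably expressing TAAR1 with calcium dye readout; 0% = DMSO vehicle and 100% = full agonist response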
An asterisk follows results filed as active.

What do the screens show for `CC(C)OC(=O)c1ccc(NC(=O)c2cncc(Br)c2)cc1`?
MC4R barr agon: 1; TAAR1 antagonist: 65*; MC4R antagonist: 17; TAAR1 agonist: 20; HTR2A ag: 5; B2AR ag: -15; nonsel antag count: 27*; TAAR1 ant conf: 44; Ga16 nonsel ag: 16*; TAAR1 ag count: 15

How did COC(=O)C1=C(C)N(Cc2ccc(C(F)(F)F)cc2)C(=NCc2ccccc2)NC1c1cccc(Cl)c1 (configuration not stated) do in these assays?
TAAR1 antagonist: 60*; TAAR1 agonist: 27; nonsel antag count: 39*; TAAR1 ant conf: 37; Ga16 nonsel ag: 13*; TAAR1 ag count: 35

What do the screens show for `Nc1ccc(C(=O)N/N=C\c2ccc(OC(=O)c3ccccc3Cl)cc2)cc1`?
MC4R barr agon: 8; TAAR1 antagonist: 68*; MC4R antagonist: -4; TAAR1 agonist: 18; HTR2A ag: 0; B2AR ag: 1; nonsel antag count: 29*; TAAR1 ant conf: 59*; Ga16 nonsel ag: 9; TAAR1 ag count: 25

What do the screens show for `CCOc1ccc(S(=O)(=O)Nc2cccc(C(=O)N3CCN(c4ccccn4)CC3)c2)cc1`?
MC4R barr agon: -1; TAAR1 antagonist: 52*; MC4R antagonist: 0; TAAR1 agonist: 11; HTR2A ag: 7; nonsel antag count: 31*; TAAR1 ant conf: 49*; Ga16 nonsel ag: 16*; TAAR1 ag count: 15

Results for COc1cccc(OC)c1OCCOc1ccc(C(=O)c2ccccc2)cc1 ?
MC4R barr agon: -1; TAAR1 antagonist: 52*; MC4R antagonist: -5; TAAR1 agonist: 8; HTR2A ag: -3; B2AR ag: -10; nonsel antag count: 31*; TAAR1 ant conf: 59*; Ga16 nonsel ag: 7; TAAR1 ag count: 5

How did CN(C(=O)COC(=O)c1nc(Cl)ccc1Cl)c1ccccc1 do in these assays?
MC4R barr agon: -2; TAAR1 antagonist: -14; MC4R antagonist: 5; TAAR1 agonist: 2; HTR2A ag: 6; B2AR ag: -2

Results for COc1ccccc1/C=C1\SC(=S)N(CCC(=O)Nc2cc(C)on2)C1=O ?
MC4R barr agon: -1; TAAR1 antagonist: 30; MC4R antagonist: 12; TAAR1 agonist: 7; HTR2A ag: -1; B2AR ag: 2

How did Cc1ccc(C(=O)Nc2ncc(Cc3ccc(F)cc3)s2)o1 do in these assays?
MC4R barr agon: -2; TAAR1 antagonist: 28; MC4R antagonist: 2; TAAR1 agonist: 5; HTR2A ag: -2; B2AR ag: 2

Results for COc1ccc2[nH]c(=O)c(CN(c3ccccc3)S(=O)(=O)c3ccccc3)cc2c1 ?
MC4R barr agon: -1; TAAR1 antagonist: 52*; MC4R antagonist: 14; TAAR1 agonist: 9; HTR2A ag: 7; B2AR ag: 1; nonsel antag count: 26*; TAAR1 ant conf: 52*; Ga16 nonsel ag: 7; TAAR1 ag count: 16

How did COC(=O)[C@H](Cc1c[nH]c2ccccc12)NC(=O)NCc1ccc(OC)c(OC)c1 do in these assays?
MC4R barr agon: 0; TAAR1 antagonist: -4; MC4R antagonist: -3; TAAR1 agonist: 4; HTR2A ag: -6; B2AR ag: 0

Results for Cc1ccccc1C1c2[nH]c3ccccc3c2CCN1Cc1cccn1-c1ncccn1 (configuration not stated) ?
MC4R barr agon: 4; TAAR1 antagonist: -21; MC4R antagonist: 7; TAAR1 agonist: 0; HTR2A ag: -2; B2AR ag: 7

What do the screens show for `COc1ccc2c(c1)c(CCN1C(=O)c3ccccc3C1=O)cn2C(=O)c1ccco1`?
MC4R barr agon: 2; TAAR1 antagonist: 57*; MC4R antagonist: 25; TAAR1 agonist: 5; HTR2A ag: 0; B2AR ag: 1; nonsel antag count: 12; TAAR1 ant conf: 32; Ga16 nonsel ag: 2; TAAR1 ag count: 4

How did COC(=O)C1=C(C)N(C)C(=NCc2cccc(C(F)(F)F)c2)NC1c1ccc(C(F)(F)F)cc1 (configuration not stated) do in these assays?
TAAR1 antagonist: 51*; TAAR1 agonist: 27; nonsel antag count: 33*; TAAR1 ant conf: 40; Ga16 nonsel ag: 13*; TAAR1 ag count: 26

How did O=C(c1ccc(S(=O)(=O)Nc2ccccc2F)cc1)N1CCN(c2ccccc2O)CC1 do in these assays?
MC4R barr agon: -1; TAAR1 antagonist: 17; MC4R antagonist: 11; TAAR1 agonist: 7; HTR2A ag: -5; B2AR ag: 14

How did CCCCN(C(=O)CSCC(=O)Nc1ccc(OC)cc1)c1c(N)n(Cc2ccccc2)c(=O)[nH]c1=O do in these assays?
MC4R barr agon: -2; TAAR1 antagonist: 1; MC4R antagonist: 5; TAAR1 agonist: 0; HTR2A ag: -6; B2AR ag: -2

What do the screens show for `O=C(Nc1ccc([N+](=O)[O-])cc1NC(=O)c1ccccc1)c1ccccc1`?
MC4R barr agon: 5; TAAR1 antagonist: 57*; MC4R antagonist: 19; TAAR1 agonist: 6; HTR2A ag: 3; B2AR ag: -1; nonsel antag count: 32*; TAAR1 ant conf: 43; Ga16 nonsel ag: 7; TAAR1 ag count: 7

How did Nc1ccn([C@@H]2O[C@H](C(=O)N[C@H](Cc3ccccc3)C(=O)NCC(F)(F)F)[C@@H](O)[C@H]2O)c(=O)n1 do in these assays?
TAAR1 antagonist: -16; TAAR1 agonist: 2

From PubChem BioAssay
